Consider 21 compounds from ChEMBL document CHEMBL2380280, “Xanthates and trithiocarbonates strongly inhibit carbonic anhydrases and show antiglaucoma effects in vivo” (J Med Chem, 2013).

The term Ki denotes the equilibrium dissociation constant of an inhibitor or competing ligand from its target.

Activity calls are given as the source filed them. The rule behind the calls is not given here.

Test [1] concerns the target Carbonic anhydrase 9 (Homo sapiens, UniProt Q16790). Put plainly: Inhibition of recombinant human CA9 transmembrane isoform preincubated for 15 mins by stopped-flow CO2 hydration assay.
The target in test [2] is Carbonic anhydrase 12 (Homo sapiens, UniProt O43570). The test can be described thus: Inhibition of recombinant human CA12 transmembrane isoform preincubated for 15 mins by stopped-flow CO2 hydration assay.
Carbonic anhydrase 12, sequence (O43570 whole entry, canonical isoform): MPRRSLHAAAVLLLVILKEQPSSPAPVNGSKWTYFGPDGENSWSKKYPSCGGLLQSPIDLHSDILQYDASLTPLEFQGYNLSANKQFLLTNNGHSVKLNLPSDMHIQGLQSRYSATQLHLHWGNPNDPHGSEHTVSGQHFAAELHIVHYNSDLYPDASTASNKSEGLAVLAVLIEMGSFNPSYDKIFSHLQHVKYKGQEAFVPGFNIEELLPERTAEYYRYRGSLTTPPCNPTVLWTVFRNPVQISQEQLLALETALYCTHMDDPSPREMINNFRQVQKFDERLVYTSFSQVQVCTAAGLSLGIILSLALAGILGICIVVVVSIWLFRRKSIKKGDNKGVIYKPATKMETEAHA
The target of test [3] is Carbonic anhydrase 1 (Homo sapiens, UniProt P00915). The test can be described thus: Inhibition of recombinant human CA1 cytosolic isoform preincubated for 15 mins by stopped-flow CO2 hydration assay.
Carbonic anhydrase 1, sequence (P00915 whole entry, canonical isoform): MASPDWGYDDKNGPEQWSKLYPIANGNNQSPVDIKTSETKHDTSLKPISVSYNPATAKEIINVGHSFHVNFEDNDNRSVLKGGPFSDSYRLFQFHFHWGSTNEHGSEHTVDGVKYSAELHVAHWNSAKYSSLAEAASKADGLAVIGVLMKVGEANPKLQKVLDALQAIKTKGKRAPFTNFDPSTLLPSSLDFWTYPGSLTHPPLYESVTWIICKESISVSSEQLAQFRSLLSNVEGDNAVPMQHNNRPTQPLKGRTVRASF
Test [4] deals with Carbonic anhydrase 2 (Homo sapiens, UniProt P00918). Put plainly: Inhibition of recombinant human CA2 cytosolic isoform preincubated for 15 mins by stopped-flow CO2 hydration assay.
For test [5], the system named is Oryctolagus cuniculus. Put plainly: Antiglaucoma activity in hypertensive New Zealand albino rabbit model assessed as decrease in carbomer-induced intraocular pressure at 2% administered to eye measured up to 200 to 250 mins by tanometric analysis. The format is functional, organism-based. In a few lines:
(§1)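 Adult male New Zealand albino rabbits, 2−2.5 kg. Glaucoma induced by bilateral anterior-chamber injection of 0.1 mL 0.25% carbomer under im tiletamine/zolazepam plus xilazine anaesthesia. Once IOP was stably raised, drug was instilled into one eye and vehicle into the contralateral eye, three animals per drug. IOP was read by Tono-Pen tonometer after oxybuprocaine drops, before dosing and at 30, 60, 90, 120, 240 and 300 min.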

Test [6] relates to Oryctolagus cuniculus. The test can be described thus: Antiglaucoma activity in normotensive New Zealand rabbit model assessed as decrease in intraocular pressure at 2% administered to eye vitreous by tanometric analysis. The format is functional.
For test [7], the system named is Oryctolagus cuniculus. Put plainly: Antiglaucoma activity in hypertensive New Zealand albino rabbit model assessed as decrease in carbomer-induced intraocular pressure at 2% administered to eye after 50 to 100 mins by tanometric analysis (reference value: 35 to 40 mmHg). The format is functional. In a few lines:
as §1

For test [8], the system named is Oryctolagus cuniculus. Put plainly: Antiglaucoma activity in normotensive New Zealand rabbit model assessed as decrease in intraocular pressure administered to eye vitreous by tanometric analysis. It counts as functional, organism-based.
The test system of test [9] is Oryctolagus cuniculus. The test can be described thus: Antiglaucoma activity in hypertensive New Zealand albino rabbit model assessed as decrease in carbomer-induced intraocular pressure at 2% administered to eye after 150 mins by tanometric analysis. The format is functional, organism-based. In a few lines:
as §1

Test [10] has as its system Oryctolagus cuniculus. The test can be described thus: Antiglaucoma activity in hypertensive New Zealand albino rabbit model assessed as decrease in carbomer-induced intraocular pressure at 2% administered to eye after 100 mins by tanometric analysis (reference value: 35 to 40 mmHg). It counts as functional. In a few lines: as §1
Test [11] relates to Oryctolagus cuniculus. Put plainly: Antiglaucoma activity in hypertensive New Zealand albino rabbit model assessed as decrease in carbomer-induced intraocular pressure at 2% administered to eye after > 250 mins by tanometric analysis. It counts as functional, organism-based. In a few lines:
as §1

Turning to `S=C(S)OC1CCCCC1`, the Ki in [1] worked out at 78.8 nM.
Consider `S=C(S)OCC12CC3CC(CC(C3)C1)C2`, for which, in test [1], the Ki was determined as 776 nM.
Same read-out and setting: with `COC(=S)S` the figure was 631 nM.
Turning to `S=C(S)OC1CC2CC1C1CCCC21` (centres undefined), the Ki in [2] was determined as 835 nM; in test [3] it was 63.4 nM; in test [4], 6.6 nM; in [1], 643 nM.
On to `S=C([S-])OCCc1ccccn1.[K+]`, for which the outcome in test [5] was Active. In addition, the Activity in test [6] is on record as 1 mmHg; in [7], 4 mmHg. The Ki in test [1] was 4.3 nM.
`CC(C)CCOC(=S)S`: in test [1], the Ki came out at 322 nM.
For `CCN[C@H]1C[C@H](C)S(=O)(=O)c2sc(S(N)(=O)=O)cc21`, the result in [8] and in [9] was inactive.
`CN(C)CCOC(=S)S`: the Ki in test [1] was found to be 760 nM.
With `CC(C)(C)OC(=O)NCCCCOC(=S)[S-].[K+]`, the outcome in test [5] was Active. Also, the Activity in test [6] is on record as 1 mmHg; in [7], 4 mmHg. The inhibition constant (Ki) in test [1] worked out at 622 nM.
For the compound `S=C([S-])OCC(c1ccccc1)c1ccccc1.[K+]`, the result in test [5] and in [11] was Active. The Activity in test [6] came to 1 mmHg; in test [10], 12 mmHg. The Ki in test [1] was 58 nM.
In the case of `CN(C)CCOCCOC(=S)[S-].[K+]`, the outcome in test [5] was Active. The Activity worked out at 1 mmHg in [6] and 4 mmHg in test [7]. Further, in test [1], the Ki is 831 nM.
On the same counts, the results for `S=C([S-])OCCC12CC3CC(CC(C3)C1)C2.[K+]` are “Active”, 1 mmHg, 4 mmHg and 779 nM.
As to `S=C(S)OC1CCCC1`, the Ki in test [2] was 74.7 nM; in test [3] it was 532 nM; in [4], 366 nM; in test [1], 47.2 nM.
For the compound `S=C(S)SCc1ccccc1`, in [1], the Ki stood at 7.8 nM.
The same measure, in the same setting: with `CCCCCOC(=S)S` the figure was 403 nM.
The same measure, in the same setting: with `CCOC(=S)S` the figure was 566 nM.
On the same count and under the same terms, with `CC(C)(C)OC(=O)NCCCCCCOC(=S)S` the figure was 765 nM.
Consider `CC(C)OC(=S)S`, for which the inhibition constant (Ki) in test [1] came to 531 nM.
Same read-out and setting: with `CCCCCCCCOC(=S)S` the figure was 72.1 nM.
Still for that read-out and setting: with `S=C(S)OCc1ccccc1` the figure was 8.1 nM; with `N#CNC(=S)S`, 678 nM.
